ChEMBL document CHEMBL3046968, “Combined strategy for phytotoxicity enhancement of benzoxazinones” (J Agric Food Chem, 2010)
Activity calls are given as the source filed them. The calls are words filed in the database; no cut-off is given here.

Assays:
Solanum lycopersicum [1] = test: Phytotoxicity against Solanum lycopersicum (tomato) assessed as growth inhibition of root length at 1 to 5 uM measured 5 days post treatment; assay type: functional, organism-based
How it was run: (§1)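 Seeds germinated in Petri dishes on one filter-paper sheet, in aqueous solution buffered with 10^-2 M MES and brought to pH 6.0 with NaOH. Compounds were dissolved in DMSO, then diluted into buffer (5 μL DMSO/mL). Root length was recorded by automated image acquisition with statistical analysis.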

Allium cepa [2] = test: Phytotoxicity against Allium cepa (onion) assessed as growth inhibition of root length measured 7 days post treatment; assay type: functional, organism-based; settings: for IC50: 168 h
How it was run: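 Onion seeds germinated in 90 mm Petri dishes on one filter-paper sheet, in aqueous 10^-2 M MES buffer brought to pH 6.0 with NaOH. Compounds were dissolved in DMSO and diluted into buffer (5 μL DMSO/mL) to test concentrations of 1, 0.5, 0.1, 0.05 and 0.01 mM. Root length was recorded after 7 days by automated image acquisition. EC50 was derived from a constant-slope sigmoidal fit on a log concentration scale.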

Allium cepa [3] = test: Phytotoxicity against Allium cepa (onion) assessed as growth inhibition of root length at 1 to 5 uM measured 7 days post treatment; assay type: functional, organism-based; how it was run: as §1
Lepidium sativum [4] = test: Phytotoxicity against Lepidium sativum assessed as growth inhibition of root length measured 4 days post treatment; assay type: functional, organism-based; settings: for IC50: 96 h
How it was run: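 Cress bioassay run over 4 days in 90 mm Petri dishes with one filter-paper sheet. Seeds were in aqueous 10^-2 M MES buffer at pH 6.0, set with 1 M NaOH. DMSO stocks were diluted into buffer at 5 μL/mL to final concentrations of 1, 0.5, 0.1, 0.05 and 0.01 mM. Root length was recorded by an automated system. Values were fitted to a constant-slope sigmoidal curve against log concentration to obtain EC50.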

Lactuca sativa [5] = test: Phytotoxicity against Lactuca sativa (lettuce) assessed as growth inhibition of root length measured 5 days post treatment; assay type: functional, organism-based
How it was run: (§2)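 Lettuce or tomato seeds were grown for 5 days on one filter-paper sheet in 90 mm dishes. The medium was aqueous 10^-2 M MES adjusted to pH 6.0 with NaOH. Compounds were taken from DMSO stocks and diluted into buffer (5 μL DMSO/mL), giving final levels of 1, 0.5, 0.1, 0.05 and 0.01 mM. Root length was acquired automatically. EC50 came from a constant-slope sigmoidal dose-response fit versus log concentration.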

Solanum lycopersicum [6] = test: Phytotoxicity against Solanum lycopersicum (tomato) assessed as growth inhibition of root length measured 5 days post treatment; assay type: functional, organism-based; how it was run: as §2
Lactuca sativa [7] = test: Phytotoxicity against Lactuca sativa (lettuce) assessed as growth inhibition of root length at 1 to 5 uM measured 5 days post treatment; assay type: functional, organism-based; how it was run: as §1
Solanum lycopersicum [8] = test: Phytotoxicity against Solanum lycopersicum (tomato) assessed as growth inhibition of root length at 1 uM measured 5 days post treatment; assay type: functional; settings: 120 h, read-out: GI; how it was run: as §1
Lactuca sativa [9] = test: Phytotoxicity against Lactuca sativa (lettuce) assessed as growth inhibition of root length at 5 uM measured 5 days post treatment; assay type: functional; settings: 120 h, read-out: GI; how it was run: as §1
Allium cepa [10] = test: Phytotoxicity against Allium cepa (onion) assessed as growth inhibition of root length at 1 uM measured 7 days post treatment; assay type: functional; settings: 168 h, read-out: GI
Lepidium sativum [11] = test: Phytotoxicity against Lepidium sativum assessed as growth inhibition of root length at < 1 uM measured 4 days post treatment; assay type: functional, organism-based

CCCON1C(=O)COc2ccc(Cl)cc21 [6-Cl-4-Pr-D-DIBOA]
growth inhibition (GI) (Solanum lycopersicum [1]): Active | growth inhibition (GI) (Allium cepa [2]): Active | IC50 (Allium cepa [2]): 200 nM | growth inhibition (GI) (Allium cepa [3]): Active | growth inhibition (GI) (Lepidium sativum [4]): Active | IC50 (Lepidium sativum [4]): 60 nM | growth inhibition (GI) (Lactuca sativa [5]): Active | growth inhibition (GI) (Solanum lycopersicum [6]): Active | growth inhibition (GI) (Lactuca sativa [7]): Active | inhibition of growth at 1 µM (Solanum lycopersicum [8]): 50% | inhibition of growth at 5 µM (Lactuca sativa [9]): 50% | inhibition of growth at 1 µM (Allium cepa [10]): 50%

CCC(=O)ON1C(=O)COc2c(Cl)cccc21
growth inhibition (GI) (Allium cepa [2]): Active | growth inhibition (GI) (Lepidium sativum [4]): Active | growth inhibition (GI) (Lactuca sativa [5]): Active | growth inhibition (GI) (Solanum lycopersicum [6]): Active

CCCCC(=O)ON1C(=O)COc2ccc(Cl)cc21 [6-Cl-4-Val-D-DIBOA]
growth inhibition (GI) (Solanum lycopersicum [1]): Active | growth inhibition (GI) (Allium cepa [2]): Active | IC50 (Allium cepa [2]): 200 nM | growth inhibition (GI) (Allium cepa [3]): Active | growth inhibition (GI) (Lepidium sativum [4]): Active | IC50 (Lepidium sativum [4]): 60 nM | growth inhibition (GI) (Lactuca sativa [5]): Active | growth inhibition (GI) (Solanum lycopersicum [6]): Active | growth inhibition (GI) (Lactuca sativa [7]): Active | inhibition of growth at 1 µM (Solanum lycopersicum [8]): 50% | inhibition of growth at 5 µM (Lactuca sativa [9]): 50% | inhibition of growth at 1 µM (Allium cepa [10]): 90% | growth inhibition (GI) (Lepidium sativum [11]): Active

CCC1Oc2ccc(Cl)cc2N(O)C1=O [6-Cl-2-Et-D-DIBOA]
growth inhibition (GI) (Allium cepa [2]): Active | IC50 (Allium cepa [2]): 1600 nM | growth inhibition (GI) (Lepidium sativum [4]): Active | IC50 (Lepidium sativum [4]): 400 nM | growth inhibition (GI) (Lactuca sativa [5]): Active | growth inhibition (GI) (Solanum lycopersicum [6]): Active | IC50 (Solanum lycopersicum [6]; 120 h): 2300 nM | inhibition of growth at 1 µM (Allium cepa [10]): 60% | growth inhibition (GI) (Lepidium sativum [11]): Active

O=C1C(c2ccccc2)Oc2ccc(F)cc2N1O (stereo not drawn)
growth inhibition (GI) (Allium cepa [2]): Active | growth inhibition (GI) (Lepidium sativum [4]): Active | growth inhibition (GI) (Lactuca sativa [5]): Active | growth inhibition (GI) (Solanum lycopersicum [6]): Active

CCCC1Oc2c(Cl)cccc2N(O)C1=O (stereo not drawn)
growth inhibition (GI) (Allium cepa [2]): Active | growth inhibition (GI) (Lepidium sativum [4]): Active | growth inhibition (GI) (Lactuca sativa [5]): Active | growth inhibition (GI) (Solanum lycopersicum [6]): Active

O=C1C(c2ccccc2)Oc2ccc(Cl)cc2N1O (stereo not drawn)
growth inhibition (GI) (Allium cepa [2]): Active | growth inhibition (GI) (Lepidium sativum [4]): Active | growth inhibition (GI) (Lactuca sativa [5]): Active | growth inhibition (GI) (Solanum lycopersicum [6]): Active

CCCC1Oc2ccc(Cl)cc2N(O)C1=O (stereo not drawn)
growth inhibition (GI) (Allium cepa [2]): Active | growth inhibition (GI) (Lepidium sativum [4]): Active | growth inhibition (GI) (Lactuca sativa [5]): Active | growth inhibition (GI) (Solanum lycopersicum [6]): Active

O=C1C(c2ccccc2)Oc2c(Cl)cccc2N1O (stereo not drawn)
growth inhibition (GI) (Allium cepa [2]): Active | growth inhibition (GI) (Lepidium sativum [4]): Active | growth inhibition (GI) (Lactuca sativa [5]): Active | growth inhibition (GI) (Solanum lycopersicum [6]): Active

CCCCC(=O)ON1C(=O)COc2ccc(F)cc21
growth inhibition (GI) (Allium cepa [2]): Active | growth inhibition (GI) (Lepidium sativum [4]): Active | growth inhibition (GI) (Lactuca sativa [5]): Active | growth inhibition (GI) (Solanum lycopersicum [6]): Active

CCC1Oc2c(Cl)cccc2N(O)C1=O (stereo not drawn)
growth inhibition (GI) (Allium cepa [2]): Active | growth inhibition (GI) (Lepidium sativum [4]): Active | growth inhibition (GI) (Lactuca sativa [5]): Active | growth inhibition (GI) (Solanum lycopersicum [6]): Active

CCC(=O)ON1C(=O)COc2ccc(F)cc21
growth inhibition (GI) (Allium cepa [2]): Active | growth inhibition (GI) (Lepidium sativum [4]): Active | growth inhibition (GI) (Lactuca sativa [5]): Active | growth inhibition (GI) (Solanum lycopersicum [6]): Active | growth inhibition (GI) (Lepidium sativum [11]): Active

CCC1Oc2ccc(F)cc2N(O)C1=O [6-F-2-Et-D-DIBOA]
growth inhibition (GI) (Allium cepa [2]): Active | IC50 (Allium cepa [2]): 1300 nM | growth inhibition (GI) (Lepidium sativum [4]): Active | IC50 (Lepidium sativum [4]): 1000 nM | growth inhibition (GI) (Lactuca sativa [5]): Active | growth inhibition (GI) (Solanum lycopersicum [6]): Active | inhibition of growth at 1 µM (Allium cepa [10]): 50%
